Assay outcomes deposited in PubChem BioAssay by several laboratories.
Most compounds without a hit are left out; they make up all but 1.1% or so of the library.
thrombin 1536: inhibitors of human thrombin; alpha-thrombin, Boc-VPR-AMC fluorogenic substrate cleavage; hit rate 0.26% among 220,000; P00734; inhibition, % at 5 µM;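 active = inhibition at or above 40%; inactive = inhibition below 40%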;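 note: 0% = enzyme with no compound and 100% = wells without enzyme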
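Material: Human alpha-thrombin protein | Buffer or medium: pH 7.5 Tris-saline with Tween 20 | Reagent: Boc-VPR-AMC substrate, 15 µM final | Schedule: Reaction at ambient temperature | Detection: AMC fluorescence at 355 nm excitation and 460 nm emission | Evaluation: Percent inhibition scaled between no-compound controls and no-enzyme blanks | Controls: no-compound enzyme wells and no-enzyme blanks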
Furin inhibitor: blocks human furin protease activity; P09958; inhibition, % at 20 µM or 30 µM; purified furin, fluorogenic substrate cleavage; AID 463115; hit rate 0.061% among 220,000; in the data active = inhibition above about 25%
Target sequence (P09958 108-714 limits assumed): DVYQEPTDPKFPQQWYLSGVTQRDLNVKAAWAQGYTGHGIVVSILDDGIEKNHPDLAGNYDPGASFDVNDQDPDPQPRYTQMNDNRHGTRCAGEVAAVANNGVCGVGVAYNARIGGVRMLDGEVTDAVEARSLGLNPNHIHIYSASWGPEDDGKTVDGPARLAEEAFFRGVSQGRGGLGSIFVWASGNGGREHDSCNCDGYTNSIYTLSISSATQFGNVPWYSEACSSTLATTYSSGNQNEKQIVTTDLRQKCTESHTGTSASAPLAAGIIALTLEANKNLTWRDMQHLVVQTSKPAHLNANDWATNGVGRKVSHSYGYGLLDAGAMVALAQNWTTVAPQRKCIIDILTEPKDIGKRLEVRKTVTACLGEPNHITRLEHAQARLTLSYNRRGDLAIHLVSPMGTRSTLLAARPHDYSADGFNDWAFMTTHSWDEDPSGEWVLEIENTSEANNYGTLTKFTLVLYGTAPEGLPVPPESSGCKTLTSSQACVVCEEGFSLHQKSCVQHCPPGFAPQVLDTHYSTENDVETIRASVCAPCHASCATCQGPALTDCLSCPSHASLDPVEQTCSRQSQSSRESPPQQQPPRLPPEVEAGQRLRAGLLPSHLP
FXIIa inh 1536: inhibitors of human coagulation factor XIIa. P00748. purified FXIIa, Boc-QGR-AMC fluorogenic substrate, 2 h. inhibition, % at 5 µM. hit rate 0.3% among 220,000; in the data active = inhibition above about 40%;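 note: 0% = enzyme with no compound and 100% = blank without enzyme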
hK5 inh: kallikrein 5 (human) inhibition. Q9Y337. AID 873. inhibition, % at 5 µM. recombinant hK5, fluorogenic AMC substrate cleavage. hit rate 0.59% among 210,000;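 active = inhibition of 40% or more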;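 note: 0% = enzyme controls without compound and 100% = no-enzyme blanks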
FXIa inh 1536: inhibitors of human coagulation factor XIa. purified FXIa, Boc-Glu-Ala-Arg-AMC fluorogenic substrate. inhibition, % at 5 µM. hit rate 0.14% among 220,000;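 active = inhibition of at least 40%; inactive = inhibition below 40%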;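 note: fluorescence of freed AMC excited at 355 nm; 0% = enzyme without compound and 100% = no enzyme blank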
The depositor's hits bear a star; x = no result given.

SMILES	thrombin 1536	Furin inhibitor	FXIIa inh 1536	hK5 inh	FXIa inh 1536
CSc1nc(Cc2ccccc2)cc(=O)[nH]1	-3	-16	-5	-14	-7
O=C(Nc1ccc(SC(F)F)cc1)c1ccccc1F	35	-4	24	43*	39
Nc1cccc(-n2nnnc2CN2CCOCC2)c1	3	-20	14	-2	9
COc1ccccc1NC(=O)c1cc2ccccc2o1	-4	-16	5	-11	-3
Cc1cccc(Cn2cnc3c(NS(C)(=O)=O)c(C)c(C)cc32)c1	1	-10	13	57*	0
Cc1cc(C)n2c(Br)c(CSc3nc4ccccc4s3)nc2n1	4	-18	11	-9	17
Cc1ccc(S(=O)(=O)N2CCCOC2CNC(=O)C(=O)NCc2cccs2)cc1 (stereo unspecified)	-4	-21	3	-2	-7
COc1ccc2c(c1)CCc1c(C(=O)NCc3ccc(F)cc3)noc1-2	-3	-2	49*	-7	6
COc1ccccc1C(=O)n1nc(-c2cccnc2)nc1N	x	-11	85*	61*	-4
CCOc1ccc(NC(=O)Cn2cncc2-c2ccc([N+](=O)[O-])cc2)cc1	9	-10	30	41*	10
O=C(CN(C(=O)c1ccccc1Cl)C1CCCCC1)Nc1ccc(Cl)c([N+](=O)[O-])c1	0	-19	70*	1	5
O=C(O)c1cc(/C=N\O)ccc1OCc1ccccc1	8	-24	2	51*	3
CS(=O)(=O)N1CCN=C1SCc1ccc([N+](=O)[O-])cc1	1	-16	0	-8	-3
COc1ccc(C(=O)/C=C/NCc2ccc(F)cc2)cc1OC	5	-3	31	62*	17
COCCNC(=O)C(c1ccc(C)o1)N(C(=O)c1snc(C(N)=O)c1N)c1ccc(C)cc1 (stereo unspecified)	11	-12	11	-40	6
O=C(Cn1nnc(-c2cccs2)n1)NCCc1ccccc1	-2	-16	17	-13	8
CCn1c(SCC(=O)N2CCCCC2)nc(O)cc1=O	-5	-32	44*	7	-19
O=C(Nc1ccc(N2CCN(C(=O)c3ccco3)CC2)c(Cl)c1)c1cc2ccccc2o1	2	-25	8	40*	-4
N/C(=N\OC(=O)c1cc(Br)ccc1Cl)c1ccccn1	-2	-13	9	-2	-2
CCN(CC)C(=O)COc1ccc(-c2nnc(Nc3ccc(OC)c(C(=O)NC)c3)c3ccccc23)cc1	0	-12	18	-1	12
CS(=O)(=O)N(Cc1ccco1)CC(O)Cn1c2ccccc2c2ccccc21 (stereo unspecified)	38	-13	2	44*	13
O=C(O)c1ccc(/C=C2\SC(=S)N(Nc3ccccc3)C2=O)cc1	19	14	41*	29	49*
CCC(C)NCCOc1ccc(C)cc1[N+](=O)[O-] (stereo unspecified)	41*	-14	23	x	12
COc1cc(NC2=CC(=O)CC(C)(C)C2)cc(OC)c1	-5	-9	20	0	17
Cc1ccc(-c2nnc(SCC(=O)NC3CC3)n2N)cc1	3	-34	14	4	-1
SMILES	thrombin 1536	Furin inhibitor	FXIIa inh 1536	hK5 inh	FXIa inh 1536
O=C1CSC(c2cn(-c3ccccc3)nc2-c2cc3ccccc3oc2=O)N1Cc1ccco1 (stereo unspecified)	-4	-43	8	153*	22
CC(NC(=O)CN(C1CCCCC1)S(C)(=O)=O)c1ccccc1 (stereo unspecified)	61*	-21	18	36	18
COc1ccc(Cl)c(S(=O)(=O)N2CCCC2)c1	21	-23	22	68*	1
COc1ccc(Nc2cc(Cl)nc(N)n2)cc1OC	-7	-25	7	-3	-4
COCCCNC(CC(=O)Nc1ccccc1C(=O)OC)C(=O)O (stereo unspecified)	x	28*	x	x	x
CCN(CC)S(=O)(=O)c1ccc(Cl)c(C(=O)Oc2cccnc2)c1	-9	-10	6	-21	-6
O=C1CC(=C(c2ccccc2)c2ccccc2)C(=O)N1CCCN1CCN(c2cccc(Cl)c2)CC1	2	-16	11	-3	15
O=c1nc(Nc2ccc(Br)cc2)sc2ccc([N+](=O)[O-])cc12	5	1	16	2	5
CCOc1ccc(Cn2ccnc2)cc1[N+](=O)[O-]	14	-10	15	115*	10
C=C(C)Cn1c(C)cc(C)c(S(=O)(=O)c2cccc(C)c2)c1=O	6	-3	18	16	10
O=C1CC(=C2c3ccccc3-c3ccccc32)C(=O)N1CCCCN1CCN(c2ccccc2)CC1	-3	28*	13	-14	4
CC1(C)CC(=O)C=C(NNC(=O)c2ccccc2O)C1	3	-33	60*	-34	32
Cc1nc2c3ccccc3nc(NNC(=O)CCC(=O)NC3CCCC3)n2n1	5	-20	9	50*	-3
CC(=O)Nc1ccc(C(=O)NNS(=O)(=O)c2ccc(C)cc2)cc1	3	-8	13	-9	10
CCCn1c(=N)n(CC(=O)c2cccs2)c2ccccc21	8	-18	17	7	5
COC(=O)c1ccc(C2NC(=O)c3c(sc(C)c3C)N2)cc1 (stereo unspecified)	-8	-7	3	-10	1
Cc1nc(-c2cnn(-c3ccccc3)c2)c2cc(C)oc2n1	67*	-31	29	4	16
CCC(=O)Nc1cc(C(C)(C)C)ccc1C(C)=O	-9	-19	3	-17	-11
COc1cc(C(=S)N2CCCC2)cc(Cl)c1OCC(=O)Nc1ccc(C)cc1C	2	2	7	-4	25
Cc1occc1C(=O)Nc1cccnc1	10	-24	5	78*	3
CCOC(=O)CSc1nc2ccccc2c(=O)n1CC	2	-2	17	1	9
Cc1ccc(OCC(=O)N2CCC(N3CCCCCC3)CC2)cc1	42*	-24	-1	-32	-14
O=C(C1CC(=O)N(C2CCCCC2)C1)N1CCc2ccccc21 (stereo unspecified)	-6	-26	9	0	-2
COC(=O)c1cc(CSc2nnc(NC3CCCCC3)s2)oc1C	17	-10	22	42*	6
COc1ccc(CNC(=O)COC(=O)c2ccccn2)cc1	-12	-28	5	-6	-3
SMILES	thrombin 1536	Furin inhibitor	FXIIa inh 1536	hK5 inh	FXIa inh 1536
CCCNC(=O)CN(C1CCCCC1)S(C)(=O)=O	-5	-14	7	-13	-8
O=C(Cc1ccccc1)NN1C(=O)/C(=C/c2ccccc2C(=O)O)SC1=S	-1	-18	13	x	1
COc1ccccc1NC(=O)C1C2CCCCC21 (stereo unspecified)	104*	-23	22	61*	12
O=C(COC(=O)C1CCN(S(=O)(=O)c2ccc3c(c2)OCCO3)CC1)Nc1cccc2ccccc12	-14	-7	-5	-6	-7
CN1CCN(S(=O)(=O)c2ccc(Br)s2)CC1	18	-17	48*	33	3
CC1CN(CC(O)COC2CCC(C(C)(C)C)CC2)CC(C)O1 (stereo unspecified)	2	0	26	43*	28
O=C1CN(CC(=O)N2CCOCC2)c2ccccc2O1	11	-21	24	42*	14
